Source: PubChem
The list is not random: actives were taken first. Their share in the collection is about 0.58%.
V1aR counter = agonists of human V1a receptor, primary screen, counter-screen for OXTR agonist project, fluorescence, CHO-V1R cells; 0.25% of 320,000 active; Vasopressin V1a receptor (Homo sapiens), P37288; AID 2797, 2010; activation, % at 3 µM; Fluo-8 calcium fluorescence, agonist mode; 0% DMSO, 100% 3 nM vasopressin;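 active = activation above the mean activation of all tested compounds plus 3 SD, per screening run, cut at about 20% in these data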;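 note: signal is peak over basal fluorescence ratio across a 100 second FLIPR read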
TRPML3 ag = human TRPML3 channel agonists, primary screen, cell-based, HEK293 TRPML3-YFP, Fluo-8 calcium fluorescence, 3 µM; Mucolipin-3 (Homo sapiens), Q8TDD5; activation, % at 3 µM; 0.29% of 220,000 active; 100% = the carbachol control signal; AID 1448, 2008;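 active = activation above its plate's cutoff, the mean activation of the plate's test wells plus 3 SD, cut at about 12% in these data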;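 note: 0% = DMSO only wells and 100% = carbachol wells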
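system = HEK293 cells stably carrying human TRPML3-YFP | doses = one concentration, 3 µM nominal, 0.3% DMSO | timing = dye loading 1 h 37 °C then 30 min ambient, 125 s read | detection = Fluo-8 calcium dye fluorescence, ex 470-495, em 515-575 nm | benchmarks = high control carbachol 87 µM, low control DMSO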
OXTR potentiate = human OXTR potentiators, primary screen, fluorescence, CHO-OTR cells, Fluo-8 calcium | Fluo-8 calcium fluorescence, potentiator mode; 0% = oxytocin EC15, 100% = EC100 | activation, % at 3 µM | Oxytocin receptor (Homo sapiens), P30559 | 0.061% of 320,000 active;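 active = activation above that plate's cutoff, the mean activation of tested compounds plus 3 SD, cut at about 6.6% in these data, passing the limit was not always enough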;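 note: 100% uses oxytocin at 75 nM as the full agonist control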
Target sequence (P30559 whole entry, looked up): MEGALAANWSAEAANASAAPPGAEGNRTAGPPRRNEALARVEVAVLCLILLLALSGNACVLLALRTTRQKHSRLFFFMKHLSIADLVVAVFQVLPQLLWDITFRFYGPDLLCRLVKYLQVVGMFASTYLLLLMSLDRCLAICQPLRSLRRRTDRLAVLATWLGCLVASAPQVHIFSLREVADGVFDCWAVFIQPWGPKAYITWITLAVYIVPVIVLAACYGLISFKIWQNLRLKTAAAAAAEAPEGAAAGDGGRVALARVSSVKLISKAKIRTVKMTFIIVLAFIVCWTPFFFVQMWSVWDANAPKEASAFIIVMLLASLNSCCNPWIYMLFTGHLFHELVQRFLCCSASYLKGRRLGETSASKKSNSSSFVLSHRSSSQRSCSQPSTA
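Assay system: CHO cell line stably expressing human OTR | Also added: Oxytocin at about EC15, sub-maximal agonist stimulus | Times: Compound 6 min at room temperature before oxytocin, 100 s read | Measured by: Fluo-8 intracellular calcium fluorescence, ex 470-495, em 515-575 nm | Controls: EC15 oxytocin alone as 0%, 75 nM oxytocin as 100%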
OXTR agonist = human OXTR agonists, primary screen, fluorescence, CHO-OTR cells, Fluo-8 calcium; activation, % at 3 µM; Oxytocin receptor (Homo sapiens), P30559; 0.32% of 320,000 active; Fluo-8 calcium fluorescence; normalized: DMSO 0%, oxytocin 100%;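 active = activation above the mean of all tested compounds plus 3 SD, cutoff set per screening run, cut at about 20% in these data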;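 note: peak over basal fluorescence ratio from a 100 s FLIPR kinetic read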
TRPN1 ag = zebrafish TRPN1 channel agonists, primary screen, cell-based, HEK293, calcium fluorescence | transient receptor potential cation channel N1 (TRPN1/NompC), Danio rerio | HEK293 zebrafish TRPN1-YFP, Fluo-8 calcium fluorescence; 100% = response to 87 µM carbachol | activation, % at 3 µM | 0.18% of 220,000 active | AID 1424, 2008;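 active = activation above its plate's cutoff, the mean activation of test wells on that plate plus 3 SD, cut at about 19% in these data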;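 note: 0% = DMSO alone and 100% = 87 µM carbachol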
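System: zebrafish TRPN1-YFP in HEK293 cells / Dosing: 3 µM single point / Timing: dye loading 1 h at 37 °C, then 30 min room temperature / Signal: Fluo-8 calcium fluorescence, excitation 470-495 nm, emission 515-575 nm / Read-out basis: percent activation from peak over basal fluorescence ratio, control-normalized / Control set: high carbachol 87 µM, low DMSO alone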
OXTR pot confirm = human OXTR potentiators, confirmation, fluorescence, CHO-OTR cells, triplicate | 180 tested, under 10 active | shares compounds with OXTR potentiate | Fluo-8 calcium fluorescence, potentiation; scaled from low-dose to maximal oxytocin | activation, % at 3 µM | AID 434985, 2010;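 active = mean percent activation over triplicates above a cutoff set from solvent-only control plates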;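 note: compounds tested in the presence of an EC15 dose of oxytocin; 0% = EC15 oxytocin with DMSO and 100% = EC100 oxytocin with DMSO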
An asterisk follows results filed as active; . = not tested or not shown.

SMILES | V1aR counter | TRPML3 ag | OXTR potentiate | OXTR agonist | TRPN1 ag | OXTR pot confirm
COC(=O)CSc1[nH]c2ccc(F)cc2c1[N+](=O)[O-] | 0 | 1 | 9.0* | 0 | 3 | -1
COc1ccc(C(=O)NCC(=O)N2CCN(C(=O)c3ccco3)CC2)cc1[N+](=O)[O-] | 0 | . | -2 | 0 | . | .
CCCN(c1nc(C)cc(OC)n1)S(=O)(=O)c1ccccc1 | -1 | 1 | 13* | -2 | -3 | -4
COc1ccc(N2CCN(C(=O)c3ccc(NS(=O)(=O)c4ccc(F)c(F)c4)cc3)CC2)cc1 | 11 | 0 | -6 | 14 | -1 | .
CC(=O)Nc1ccc(S(=O)(=O)N(C)CC(=O)N/N=C/c2cccc(O)c2)cc1 | -1 | 1 | 15* | 1 | 3 | -3
Cc1ccc(CNC(=O)C(N=C2NS(=O)(=O)c3ccccc32)C(C)C)cc1 (stereo unspecified) | 2 | . | -10 | 0 | . | .
CCOc1cc(/C=N/NC(=O)C(=O)NC2CC2)cc(Br)c1O | 0 | 1 | 16* | -1 | 1 | -6
Clc1ncccc1-c1nc2ccccc2s1 | -2 | 0 | 4 | -2 | -2 | .
Cc1c(C(=O)NCc2ccccn2)oc2c(Cl)cccc12 | 9 | . | 13* | 1 | . | 2
Cc1cc(/C=C2\C(=N)N3C(SCc4ccccc4)=NSC3=NC2=O)c(C)n1Cc1ccccc1 | 0 | 1 | -7 | 0 | 0 | .
O=S(=O)(c1ccc(S(=O)(=O)N2CCOCC2)cc1)N1CCCC1 | 2 | -1 | 12* | 2 | 0 | -4
CCC(=O)N1CCc2cc(S(=O)(=O)Nc3ccccc3C)ccc21 | 8 | . | -16 | 5 | . | .
Cc1ccc(S(=O)(=O)N(C)c2c(C)ccc(S(=O)(=O)N3CCN(C)CC3)c2C)cc1 | 0 | 8 | -8 | 0 | -1 | .
O=C(Nc1ccc(OCc2ccccc2)cc1)c1ccccc1 | -1 | 0 | -5 | 0 | -1 | .
COc1cccc(NC(=O)Nc2nc(SC)ns2)c1 | 10 | . | -8 | 12 | . | .
COc1ccc(NS(=O)(=O)c2cccc(C(=O)N/N=C/c3cn(-c4ccccc4)nc3-c3ccc(OC)cc3)c2)cc1 | 1 | 1 | 8.9* | 1 | 2 | -3
CCOC(=O)N1CCN(C(=O)C2CCN(C(=O)Nc3ccccc3)CC2)CC1 | 2 | . | 11* | 2 | . | 3
Cc1ccc(CNC(=O)C2CCC(=O)N2C2CCCCC2)cc1 (stereo unspecified) | 0 | 0 | 10* | 1 | 0 | -5
CCOC(=O)c1c(C)nc2c(c1-c1cc(OC)c(OC)c(OC)c1)C(=O)c1ccccc1-2 | -1 | 0 | 11* | -2 | -2 | -8
CCCCCCSc1ccc([C@@H]2[C@@H]3C(=O)N(C)C(=O)[C@@H]3[C@]3(C(=O)OC)CCCCN23)cc1 | 2 | . | -4 | 2 | . | .
Cc1cc(C)n(C(C)Sc2ccccc2)n1 (stereo unspecified) | 0 | . | 14* | 1 | . | -5
CCOc1ccc(CCNC(=O)CCNC(=O)c2ccc(Br)cc2)cc1OCC | 2 | . | 2 | -1 | . | .
CCOc1ccc(Cl)cc1S(=O)(=O)N1CCCC1 | 0 | 1 | -4 | -1 | -1 | .
Cc1noc(C)c1S(=O)(=O)Nc1ccc2c(c1)CC(=O)N([C@H](C)CO)C[C@H](C)[C@@H](CN(C)CC1CC1)O2 | 1 | . | -4 | 2 | . | .
CC(=O)c1cccc(OC(=O)c2cc(S(=O)(=O)N3CCOCC3)ccc2N2CCCC2)c1 | 0 | . | -5 | -2 | . | .
SMILES | V1aR counter | TRPML3 ag | OXTR potentiate | OXTR agonist | TRPN1 ag | OXTR pot confirm
CC(=O)N1CCN(C(=O)C(Cc2c[nH]c3ccccc23)NC(=O)c2ccccc2Cl)CC1 (stereo unspecified) | 0 | . | 15* | 2 | . | -6
CCNC(=S)N(Cc1ccco1)Cc1cc2cc(OCC)ccc2[nH]c1=O | 0 | -1 | -10 | 0 | -2 | .
O=C(COc1ccccc1/C=C1\SC(=S)NC1=O)Nc1ccc(F)cc1 | 10 | . | -6 | 6 | . | .
c1ccc(-c2noc(CSc3nc4ccccc4o3)n2)cc1 | -2 | 0 | 13* | -1 | -1 | -6
O=C(NCc1nnc(SCC(=O)N2CCCCC2)o1)c1c(F)cccc1Cl | 1 | . | 1 | 0 | . | .
Cc1cn([C@H]2C[C@H](O)[C@@H](COS(=O)(=O)O)O2)c(=O)[nH]c1=O | 1 | . | 14* | 2 | . | 0
Cc1cc(C(=O)NC(C)CCC(C)C)c2ccccc2n1 (stereo unspecified) | 0 | 0 | -11 | -1 | -1 | .
O=S(=O)(c1ccc(Cl)nc1)N1CCCc2ccccc21 | -1 | 0 | 8.3* | -2 | -1 | 1
CCCCCCCCCCOC(=O)Cn1c(COc2ccc(Cl)cc2)[n+](C)c2ccccc21 | 18 | . | -11 | 17 | . | .
CC1CCCCC1NC(=O)CCS(=O)(=O)c1cc2c(cc1Cl)NC(=O)CO2 (stereo unspecified) | 0 | . | 25* | 0 | . | -3
Cc1oc(-c2ccc(Cl)cc2)nc1CS(=O)CC(=O)NCc1ccco1 (stereo unspecified) | 1 | . | 7.9* | -1 | . | -8
O=C1CCc2cc(NS(=O)(=O)c3ccc(Cl)cc3)cc3c2N1CC3 | 3 | . | -19 | 3 | . | .
Cc1cc(=O)oc2c3c(cc(OCC(=O)NCC(=O)N[C@H](C(=O)O)C(C)C)c12)OC(C)(C)CC3 | -1 | . | 12* | 0 | . | -5
Cc1cc(C)n(-c2cc(C(C)(C)C)nc3c(-c4ccc(Cl)cc4)cnn23)n1 | 4 | 0 | 13* | 0 | 1 | 7.8*
O=C(O)c1cccc(-n2c(/C=C/c3ccccc3)nc3ccccc3c2=O)c1 | 1 | . | -10 | 0 | . | .
COc1ccccc1Nc1ccc(NS(=O)(=O)c2ccc(C(C)=O)cc2)cc1 | 16 | . | -15 | 12 | . | .
CCN(C(=S)NC(=O)CCc1ccccc1)c1ccccc1 | 1 | 1 | 12* | 0 | 2 | -3
CCOC(=O)C1=C(C)Nc2nc(SCC(=O)OC)nn2C1c1cc(F)cc(F)c1 (stereo unspecified) | -1 | 1 | 11* | -2 | 0 | -13
CCOc1ccccc1Nc1nc(N)nc(CSc2nncn2C)n1 | 1 | 0 | 11* | 0 | 0 | -6
CSc1ccc(N=Nc2c(C)[nH]n(C)c2=O)cc1 | -2 | -1 | 11 | -2 | -3 | .
